High-throughput results deposited in PubChem BioAssay by several laboratories.
Only some compounds are listed: those with a hit (about 9.6% of all), similar ones and a draw of the others.
Lmaj promast = Leishmania major promastigote growth inhibition, primary screen; Leishmania major promastigotes, resazurin fluorescence viability; inhibition, % at 10 µM; 200,000 compounds, 9% hits; AID 1063, 2008; in the data active = inhibition above about 50%;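 also: promastigotes grown with compound for 44 hours at 28 °C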
PTEN del growth = growth suppression of PTEN-null HCT116, primary screen, cell-based, CellTiter-Glo; HCT116 PTEN-null viability, 60 h; active compounds read low; viability, % at 10 µM; 140,000 compounds, 1.2% hits;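 active = viability at or below a set limit, 4 SD under the median of all tested compounds, cut at about 3.7% in these data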;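 also: PTEN knockout HCT116 line with beta catenin targeted HCT116 as companion control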
PMI activator = activators of human PMI, primary screen, biochemical, fluorescence intensity, near-Km mannose 6-phosphate; purified human PMI, coupled resazurin fluorescence, 20 min; active compounds read high; 1 = vehicle control, 0 substrate-free wells; activation factor at 20 µM; 190,000 compounds, 0.005% hits;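 active = activation factor of 2 or more at 20 µM, relative to plate controls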
Target sequence (P34949 whole entry, looked up): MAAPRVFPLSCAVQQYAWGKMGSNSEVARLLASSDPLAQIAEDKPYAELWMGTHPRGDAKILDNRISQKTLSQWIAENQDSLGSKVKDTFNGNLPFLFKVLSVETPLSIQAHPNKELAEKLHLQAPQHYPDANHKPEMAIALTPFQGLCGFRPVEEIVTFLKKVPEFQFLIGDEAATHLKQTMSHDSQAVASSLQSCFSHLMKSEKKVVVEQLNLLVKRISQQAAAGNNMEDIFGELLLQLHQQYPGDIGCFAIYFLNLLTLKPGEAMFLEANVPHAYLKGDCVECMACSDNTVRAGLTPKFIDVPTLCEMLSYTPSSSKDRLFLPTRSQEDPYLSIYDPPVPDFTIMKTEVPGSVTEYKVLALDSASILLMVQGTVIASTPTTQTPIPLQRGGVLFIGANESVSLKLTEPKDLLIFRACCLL
PMI act satM6P = human PMI activators, high substrate, primary screen, biochemical, fluorescence intensity, near-saturating mannose 6-phosphate; Mannose-6-phosphate isomerase (Homo sapiens), P34949; coupled PMI enzyme assay, resazurin fluorescence, 20 min; active compounds read high; 1 = untreated enzyme, 0 = substrate-free blank; activation factor at 20 µM; 190,000 compounds, 0.34% hits; AID 1216, 2008;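 active = activation factor of 2 or more at 20 µM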
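Material: human phosphomannose isomerase with PGI, G6PDH, diaphorase coupling enzymes; amount: PMI at 15 ng/mL final; also added: Mannose-6-phosphate 1.0 mM (near-saturating) plus 0.22 mM NADP+; incubation: enzyme reaction with compound 20 min at room temperature; signal: resorufin fluorescence (Ex 544/Em 590 nm) from resazurin via diaphorase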
bCat KO growth = primary screen for growth suppressors in beta-catenin knockout HCT116 cells (colon tumor, human); HCT116 beta-catenin knockout viability, CellTiter-Glo, 60 h; active compounds read low; viability, % at 10 µM; 140,000 compounds, 1.5% hits;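 active = viability at or under a set limit, the compound median less 4 SD, cut at about 6% in these data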;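 also: 0% = Hyamine 1622 control at 20 µM and 100% = untreated cell control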
Numbers without * were called inactive; x = not tested or not shown.

SMILES	Lmaj promast	PTEN del growth	PMI activator	PMI act satM6P	bCat KO growth
CCCCN(C(=O)/C=C/c1ccco1)c1c(N)n(CCC)c(=O)[nH]c1=O	-9	x	1.1	1	x
C=C(C)CNC(=S)N1CCNC(=O)C1CC(=O)OC (stereo not drawn)	78*	101	1.1	1	97
Cc1c(Cl)c([N+](=O)[O-])nn1CCCC(=O)Nc1sc2c(c1C#N)CCC2	21	91	0.9	1	94
O=C(Nc1ccc(OCC(F)(F)C(F)F)c(C(F)(F)F)c1)c1ccccc1O	100*	5	0.9	0.9	5.2*
O=C(N/N=C/c1ccc2c(c1)OCO2)c1cc(-c2ccccc2)nc2ccccc12	23	92	0.9	0.9	95
Cc1cc(C)c2cc(CN(CCN(C)C)C(=O)Nc3ccccc3Cl)c(=O)[nH]c2c1	58*	x	0.9	0.9	x
Cc1ccccc1Nc1nc(-c2cccnc2)nc2ccccc12	78*	x	0.8	0.9	x
CC(C)c1nnc(NC(=O)Cc2ccc(Br)cc2)s1	-10	96	1	1	96
COc1ccc(OC)c(CN2CCN(Cc3cccc4ccccc34)CC2)c1	65*	x	0.9	0.9	x
Clc1ccc(CN2CCC(Cc3ccccc3)CC2)cc1	90*	86	0.9	1.1	87
Cc1cc(Br)ccc1OCCn1ccnc1	72*	92	1.1	1.1	92
CC(=O)n1cc([C@H]2C=C(C(=O)N3CCN(Cc4ccc5c(c4)OCO5)CC3)O[C@@H](OCc3ccc(CO)cc3)C2)c2ccccc21	76*	x	0.9	1	x
O=C(N=Nc1c(O)[nH]c2ccc(Cl)cc12)c1cc(-c2cccs2)nc2ccccc12	52*	82	1.1	1.1	76
COc1ccc(-c2c(C(F)(F)F)oc3cc(OCC(=O)Nc4ccccc4C(F)(F)F)ccc3c2=O)cc1OC	1	5	1	0.9	1.4*
Cc1cccn2c(=O)c(C=NCc3ccco3)c(Nc3ccc(SC(F)F)cc3)nc12	91*	14	1	1	37
CCCn1c(=O)n(C)c(=O)c2c(SCC(=O)NC34CC5CC(CC(C5)C3)C4)nc(CC(C)C)nc21	39	51	0.8	0.9	44
C(/CCc1ccccc1)=N\Nc1nc2ccccc2[nH]1	67*	x	1.1	1	x
Cc1ccc(C=Nc2ccc(N(C)C)cc2)o1	80*	38	0.8	0.5	5.4*
CC(C)COc1cccc(C(=O)NC(=S)Nc2cccc(NC(=O)c3ccccc3Cl)c2)c1	80*	78	0.9	0.9	88
COc1cccc(C2CC(c3ccc(Br)cc3)=NN2C(=O)c2ccncc2)c1OC (stereo not drawn)	61*	x	1	1	x
O=C(c1ccccc1)C1Oc2ccccc2C2CC(c3cccs3)=NN12 (stereo not drawn)	65*	x	0.9	0.9	x
CCCSc1nc(C)cc(C)c1S(C)(=O)=O	-1	x	1.1	1.1	x
Cc1cc2c(c(SCC(=O)NCc3ccccc3Cl)n1)C(=O)OC2	-4	x	1.1	1.1	x
O=S(=O)(c1cnccc1N1CCN(/N=C/c2ccc(Cl)cc2)CC1)N1CCCCC1	79*	91	0.8	0.8	94
O=C1C2C3C=CC(C3=C(c3ccccc3)c3ccccc3)C2C(=O)N1CCO (stereo not drawn)	98*	98	0.9	0.9	97
SMILES	Lmaj promast	PTEN del growth	PMI activator	PMI act satM6P	bCat KO growth
COc1cc(CNCCO)cc(Br)c1OCc1ccccc1	97*	x	1.1	1	x
CCn1cc(C2=NOC(C(=O)Nc3cc(C)nn3-c3ccccc3)C2)c(C)n1 (stereo not drawn)	-8	101	1	1	102
COCCCNC(=O)CCC(=O)Nc1ccc2nc(N3CCOCC3)cc(C)c2c1	2	94	0.9	0.9	101
C#CC[N+](C)(C)CCCCCCCC	-2	16	0.9	0.9	29
OCC1(Cc2ccccc2)CCN(Cc2ccccn2)CC1	-4	x	0.9	0.9	x
CCOC(=O)c1c(NC(=O)c2ccco2)n(C2CCCCC2)c2nc3ccccc3nc12	100*	65	0.5	0.4	71
CC1(C)NC(=O)N(CNc2cc(Cl)ccc2Cl)C1=O	5	101	0.9	0.9	96
O=c1cc(CN2CCN(c3ccccc3)CC2)c2cc(O)c(-c3ccccc3)cc2o1	73*	84	0.9	0.9	87
CCCOc1ccc(C(O)C(CN2CCOCC2)c2ccccc2)cc1 (stereo not drawn)	89*	99	0.9	0.9	95
Clc1ccc(-c2c[n+](Cc3ccc(Cl)c(Cl)c3)c3n2CCC3)cc1	99*	52	1	1	45
Cc1cc(OCCn2ccnc2)cc(C(C)C)c1	92*	93	0.9	1	89
CC1(C)CC2CC(C)(CN2Cc2c(O)ccc3ccccc23)C1 (stereo not drawn)	7	x	0.6	0.3	x
CCC(=O)N1c2ccccc2NC2=C(C(=O)CC(C)(C)C2)C1c1cccnc1 (stereo not drawn)	-5	x	0.9	1	x
COc1cccc(N=Nc2c(N)[nH]n3c(=O)cc(-c4ccccc4)nc23)c1	92*	12	0.9	1	3.1*
Cc1nnc(NC(=O)CCSc2ccc(Cl)cc2)s1	1	x	1.1	1	x
COc1c(/C=N/Nc2ccc([N+](=O)[O-])cc2[N+](=O)[O-])c(C)nn1-c1ccccc1	1	75	0.9	0.8	65
Cc1cc(N)ccc1-n1c(C)ccc1C	-8	69	0.6	0.3	73
COc1ccc(C2C(C(=O)c3ccccc3)=C(C)Nc3nc4ccccc4n32)c(OC)c1 (stereo not drawn)	87*	53	1	1	63
CCC(=O)N(Cc1c(C)nn(-c2ccccc2)c1Cl)c1ccc(Cl)cc1	65*	59	0.8	0.9	63
CCOC(CNC(=O)c1ccc(N2CCc3ccccc32)c([N+](=O)[O-])c1)OCC	11	76	0.9	1	70
O=C(CCCn1c(=S)[nH]c2cc3c(cc2c1=O)OCO3)N1CCN(c2ccc(Cl)cc2)CC1	56*	42	1	1	31
COc1ccc(C(=O)NNC(=O)CSc2nnc(-c3ccc(O)cc3)n2C)cc1	0	x	1	1	x
